Measurements: ChEMBL document CHEMBL1123952, “(Phosphinyloxy)acyl amino acid inhibitors of angiotensin converting enzyme (ACE). 1. Discovery of (S)-1-[6-amino-2-[[hydroxy(4-phenylbutyl)phosphinyl]oxy]-1-oxohexyl]-L -proline a novel orally active inhibitor of ACE” (J Med Chem, 1988)

What was measured:
[1] = target: T1, Angiotensin-converting enzyme (Oryctolagus cuniculus, UniProt P12822); assay: In vitro inhibition of angiotensin I converting enzyme in rabbit lung with hippuryl-histidyl-leucine as substrate; format: tissue-based; conditions: read-out: I50
T1 sequence (P12822 whole entry): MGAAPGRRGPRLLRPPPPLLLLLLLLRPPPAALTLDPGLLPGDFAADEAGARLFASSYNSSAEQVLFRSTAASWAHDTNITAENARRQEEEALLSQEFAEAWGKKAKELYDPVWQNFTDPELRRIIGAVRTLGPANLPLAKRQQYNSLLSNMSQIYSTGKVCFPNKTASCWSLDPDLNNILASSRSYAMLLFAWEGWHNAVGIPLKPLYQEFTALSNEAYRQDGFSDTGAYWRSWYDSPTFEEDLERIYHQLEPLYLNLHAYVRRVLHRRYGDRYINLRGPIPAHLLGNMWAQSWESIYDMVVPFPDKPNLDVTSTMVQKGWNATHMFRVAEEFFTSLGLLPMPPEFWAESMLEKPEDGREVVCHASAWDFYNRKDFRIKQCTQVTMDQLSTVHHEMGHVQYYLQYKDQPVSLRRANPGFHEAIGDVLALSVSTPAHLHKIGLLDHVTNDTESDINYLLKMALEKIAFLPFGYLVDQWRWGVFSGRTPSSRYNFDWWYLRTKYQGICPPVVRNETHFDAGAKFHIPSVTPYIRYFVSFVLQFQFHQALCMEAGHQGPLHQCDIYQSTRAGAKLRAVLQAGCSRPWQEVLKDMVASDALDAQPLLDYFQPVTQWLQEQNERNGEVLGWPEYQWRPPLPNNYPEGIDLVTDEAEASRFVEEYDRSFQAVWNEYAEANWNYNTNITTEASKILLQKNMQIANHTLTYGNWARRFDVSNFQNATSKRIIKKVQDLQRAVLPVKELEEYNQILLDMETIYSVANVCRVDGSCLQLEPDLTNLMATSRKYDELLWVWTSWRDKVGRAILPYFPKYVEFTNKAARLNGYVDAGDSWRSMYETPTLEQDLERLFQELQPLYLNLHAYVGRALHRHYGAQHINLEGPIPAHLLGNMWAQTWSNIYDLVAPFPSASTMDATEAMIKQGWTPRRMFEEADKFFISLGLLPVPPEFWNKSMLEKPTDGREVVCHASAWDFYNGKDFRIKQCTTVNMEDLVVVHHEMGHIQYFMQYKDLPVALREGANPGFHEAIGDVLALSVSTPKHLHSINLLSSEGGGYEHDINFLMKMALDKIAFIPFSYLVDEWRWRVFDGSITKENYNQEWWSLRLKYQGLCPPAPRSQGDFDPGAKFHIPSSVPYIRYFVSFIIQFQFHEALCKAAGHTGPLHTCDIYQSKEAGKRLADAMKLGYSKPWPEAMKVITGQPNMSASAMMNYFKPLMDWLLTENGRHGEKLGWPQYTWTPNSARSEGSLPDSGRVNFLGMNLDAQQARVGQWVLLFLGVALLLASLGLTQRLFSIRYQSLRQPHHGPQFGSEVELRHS
In short: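 Rabbit lung ACE with synthetic substrate hippurylhistidylleucine; the liberated hippuric acid was quantitated spectrophotometrically. Conditions follow the authors' earlier method.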

Rattus norvegicus [2] = assay: In vivo inhibition of angiotensin I induced pressor effect after iv administration in rats; format: functional
In short: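 Conscious, unrestrained male Sprague-Dawley rats (225-275 g) with aortic and vena caval catheters, recovered at least 2 weeks. […] Compound was given iv in water or 5% NaHCO3 and responses followed up to 70 min. Maximum inhibition was averaged over four rats per dose; ED50 was interpolated from the maximum-inhibition vs dose plot.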

Rattus norvegicus [3] = assay: In vivo inhibition of angiotensin I induced pressor effect after po administration in rats; format: functional
In short: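 Oral dosing of conscious catheterized male Sprague-Dawley rats (225-275 g) in water, 5% NaHCO3 or 1% agar suspension. Angiotensin I (310 ng/kg iv) pressor responses were followed up to 280 min against pre-dose values, with four rats per dose. ED50 was interpolated from a plot of maximum inhibition vs dose.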

Rattus norvegicus [4] = assay: In vivo inhibition angiotensin I induced pressor effect after po administration of 5 umol/kg in rats; format: functional
In short: (§1)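 Normotensive catheterized male Sprague-Dawley rats (225-275 g), conscious and unrestrained. Compound was given orally at 5.0 µmol/kg in water, 5% NaHCO3 or 1% agar suspension. Angiotensin I (310 ng/kg iv) pressor responses were compared with pre-dose responses for up to 280 min. Maximum percent inhibition is the mean of four animals.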

Rattus norvegicus [5] = assay: In vivo inhibition angiotensin I induced pressor effect after (5 uML/kg) p.o. administration in rats; format: functional; in short: as §1

SMILES	IC50 [1]	ED50 (Rattus norvegicus [2])	ED50 (Rattus norvegicus [3])	inhibition in vivo at 5 µmol/kg (Rattus norvegicus [4])	Inhibition (Rattus norvegicus [5])
C[C@H](NP(=O)(O)CCCCc1ccccc1)C(=O)N1CCC[C@H]1C(=O)O	12 nM	0.05 µmol/kg	25 µmol/kg	–	–
NCCCC[C@H](OP(=O)(O)CCCCC1CCCCC1)C(=O)N1CCC[C@H]1C(=O)O	55 nM	0.18 µmol/kg	2.3 µmol/kg	68%	–
CCCC[C@H](OP(=O)(O)CCCCc1ccccc1)C(=O)N1CCC[C@H]1C(=O)O	180 nM	> 1.4 µmol/kg	–	–	–
CC(=O)NCCCC[C@H](OP(=O)(O)CCCCc1ccccc1)C(=O)N1CCC[C@H]1C(=O)O	180 nM	< 1.4 µmol/kg	–	–	–
NCCCC[C@H](OP(=O)(O)CCCCc1ccccc1)C(=O)N1CCC[C@H]1C(=O)O [CERONAPRIL]	36 nM	0.063 µmol/kg	0.53 µmol/kg	–	90%
CCCCCC(C)P(=O)(O)O[C@@H](CCCCN)C(=O)N1CCC[C@H]1C(=O)O (stereo not given in full)	61 nM	0.13 µmol/kg	–	29%	–
NCCCC[C@H](NP(=O)(O)CCCCc1ccccc1)C(=O)N1CCC[C@H]1C(=O)O	9 nM	0.022 µmol/kg	2.6 µmol/kg	–	–
CCOC(=O)[C@H](CCc1ccccc1)N[C@@H](C)C(=O)N1CCC[C@H]1C(=O)O	–	–	0.46 µmol/kg	–	–
NCCCCC[C@H](OP(=O)(O)CCCCc1ccccc1)C(=O)N1CCC[C@H]1C(=O)O	110 nM	> 1.5 µmol/kg	–	–	–
CC(C)C[C@H](OP(=O)(O)CCCCc1ccccc1)C(=O)N1CCC[C@H]1C(=O)O	3800 nM	–	–	–	–
CC(=O)NCCC[C@H](OP(=O)(O)CCCCc1ccccc1)C(=O)N1CCC[C@H]1C(=O)O	42 nM	0.25 µmol/kg	–	4%	–
C[C@H](OP(=O)(O)CCCCc1ccccc1)C(=O)N1CCC[C@H]1C(=O)O	59 nM	0.75 µmol/kg	> 25 µmol/kg	–	–
NCCCC[C@H](OP(=O)(O)CCc1ccccc1)C(=O)N1CCC[C@H]1C(=O)O	190 nM	0.217 µmol/kg	1.39 µmol/kg	65%	–
NCCCCC(CP(=O)(O)CCCCc1ccccc1)C(=O)N1CCC[C@H]1C(=O)O (stereo not given in full)	85 nM	0.18 µmol/kg	35 µmol/kg	–	–
N=C(N)NCCCC[C@H](OP(=O)(O)CCCCc1ccccc1)C(=O)N1CCC[C@H]1C(=O)O	6.2 nM	0.045 µmol/kg	–	48%	–
CCCCCCCCP(=O)(O)O[C@@H](CCCCN)C(=O)N1CCC[C@H]1C(=O)O	38 nM	0.091 µmol/kg	1.4 µmol/kg	83%	–
N=C(N)NCCCCC[C@H](OP(=O)(O)CCCCc1ccccc1)C(=O)N1CCC[C@H]1C(=O)O	32 nM	> 1.5 µmol/kg	–	–	–
CCCCP(=O)(O)O[C@@H](CCCCN)C(=O)N1CCC[C@H]1C(=O)O	96 nM	0.091 µmol/kg	–	27%	–

SMILES	IC50 [1]	ED50 (Rattus norvegicus [2])	ED50 (Rattus norvegicus [3])	inhibition in vivo at 5 µmol/kg (Rattus norvegicus [4])	Inhibition (Rattus norvegicus [5])
CC(C)CCCP(=O)(O)O[C@@H](CCCCN)C(=O)N1CCC[C@H]1C(=O)O	150 nM	0.095 µmol/kg	–	69%	–
NCCCC[C@H](OP(=O)(O)CCCCc1cccnc1)C(=O)N1CCC[C@H]1C(=O)O	94 nM	0.19 µmol/kg	–	56%	–
NCCC[C@H](OP(=O)(O)CCCCc1ccccc1)C(=O)N1CCC[C@H]1C(=O)O	390 nM	1 µmol/kg	–	28%	–
O=C(O)[C@@H]1CCCN1C(=O)[C@H](CCc1ccccc1)OP(=O)(O)CCCCc1ccccc1	640 nM	29 µmol/kg	–	–	–
CCCCCCCP(=O)(O)O[C@@H](CCCCN)C(=O)N1CCC[C@H]1C(=O)O	19 nM	0.12 µmol/kg	0.62 µmol/kg	75%	–
CCCCCCP(=O)(O)O[C@@H](CCCCN)C(=O)N1CCC[C@H]1C(=O)O	24 nM	0.036 µmol/kg	0.94 µmol/kg	82%	–
CCCCC(C)CP(=O)(O)O[C@@H](CCCCN)C(=O)N1CCC[C@H]1C(=O)O (stereo not given in full)	40 nM	0.14 µmol/kg	–	68%	–
CCCCCCCCCCP(=O)(O)O[C@@H](CCCCN)C(=O)N1CCC[C@H]1C(=O)O	95 nM	0.17 µmol/kg	–	2%	–
NCCCC[C@H](OP(=O)(O)CCCCCc1ccccc1)C(=O)N1CCC[C@H]1C(=O)O	14 nM	0.067 µmol/kg	–	65%	–
CCCCCCCCCP(=O)(O)O[C@@H](CCCCN)C(=O)N1CCC[C@H]1C(=O)O	31 nM	0.13 µmol/kg	–	23%	–
NCCCC[C@H](OP(=O)(O)CCCc1ccccc1)C(=O)N1CCC[C@H]1C(=O)O	190 nM	0.069 µmol/kg	2.62 µmol/kg	67%	–
C[C@H](CP(=O)(O)CCCCc1ccccc1)C(=O)N1CCC[C@H]1C(=O)O	220 nM	–	–	–	–
CCCCCP(=O)(O)O[C@@H](CCCCN)C(=O)N1CCC[C@H]1C(=O)O	27 nM	0.071 µmol/kg	–	57%	–
C[C@H](N[C@@H](CCc1ccccc1)C(=O)O)C(=O)N1CCC[C@H]1C(=O)O [ENALAPRILAT ANHYDROUS]	–	0.033 µmol/kg	5.13 µmol/kg	–	–
N=C(N)NCCC[C@H](OP(=O)(O)CCCCc1ccccc1)C(=O)N1CCC[C@H]1C(=O)O	19 nM	0.12 µmol/kg	–	40%	–
NCCCC[C@H](OP(=O)(O)CCCCc1ccc(F)cc1)C(=O)N1CCC[C@H]1C(=O)O	31 nM	0.067 µmol/kg	0.89 µmol/kg	81%	–
C[C@H](CS)C(=O)N1CCC[C@H]1C(=O)O [CAPTOPRIL]	–	0.092 µmol/kg	0.73 µmol/kg	–	–
